Measured values as given in ChEMBL document CHEMBL1649261, “Pharmacodynamic profile of tigecycline against methicillin-resistant Staphylococcus aureus in an experimental pneumonia model” (Antimicrob Agents Chemother, 2009).
Converted amounts (≈) assume the structure as drawn.

Tested on: Staphylococcus aureus
Assay: Antibacterial activity against hospital-acquired methicillin-resistant Staphylococcus aureus 56 by microdilution method
Format: functional
Outline: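 Tigecycline MIC measured in triplicate by broth microdilution following CLSI guidelines. Isolates were stored at −80°C in skim milk and subcultured twice on blood agar before testing.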

CC(=O)NC[C@H]1CN(c2ccc(N3CCOCC3)c(F)c2)C(=O)O1 [LINEZOLID]
MIC: 8 µg/mL (≈ 23.7 µM)
